Measured values collected from several papers.
Each line is one published result; the experiments were not run side by side.
Organism: Mycolicibacterium smegmatis
Observed: microbial growth

| SMILES | test | test system | conditions | quantity | value |
| --- | --- | --- | --- | --- | --- |
| NC1C2CC3CC(C2)CC1C3 (stereo not shown) |  |  | 48 h | IC50 | > 500 µM |
| CCCc1ccc(-c2c[nH]c(N)n2)cc1 |  | ATCC700084 MC^2155 | 48 h | MIC | 200 µM |
| O=C(N/N=C/c1ccc([N+](=O)[O-])o1)c1ccc(O)cc1 |  | ATCC14468 |  | MIC90 | > 1000 µg/mL |
| CO[C@H]1/C=C/O[C@@]2(C)Oc3c(C)c(O)c4c(O)c(c(/C=N/N5CCN(C)CC5)c(O)c4c3C2=O)NC(=O)/C(C)=C\C=C\[C@H](C)[C@H](O)[C@@H](C)[C@@H](O)[C@@H](C)[C@H](OC(C)=O)[C@@H]1C | disc diffusion |  | 15 µg/disc | inhibition zone | 14 mm |
| CCCCOc1ccc(-c2c[nH]c(N)n2)cc1 |  | ATCC700084 MC^2155 | 48 h | MIC | > 200 µM |
| Cc1nc2sc3ccccc3n2c1C(=O)N1CCN(Cc2cn(-c3cccc([N+](=O)[O-])c3)nn2)CC1 |  |  | 72 h | IC50 | 44.1 µM |
| O=C(O)CCCCCC1NC(=O)CS1 (racemic) |  | MC^2155 |  | MIC90 | 10 µM |
| Cc1nc2sc3ccccc3n2c1C(=O)N1CCN(CCn2cc(-c3ccc(C(C)(C)C)cc3)nn2)CC1 |  |  | 72 h | IC50 | 34.6 µM |
| CC(C)=CCC/C(C)=C/COCCNC1C2CC3CC(C2)CC1C3 (stereo not shown) |  |  | 48 h | IC50 | ~9 µM |
| CC(C)=CCC/C(C)=C/C(=O)O |  |  | 48 h | IC50 | > 500 µM |
| CCCCCCCCCc1cn(CCN2CCN(C(=O)c3c(C)nc4sccn34)CC2)nn1 |  |  | 72 h | IC50 | 28.2 µM |
| COc1c(N2C[C@@H]3CCCN[C@@H]3C2)c(F)cc2c(=O)c(C(=O)O)cn(C3CC3)c12 |  | ATCC14468 |  | MIC90 | 0.12 µg/mL |
| CCCCCc1ccc(-c2c[nH]c(N)n2)cc1 |  | ATCC700084 MC^2155 | 48 h | MIC | 200 µM |
